14 compounds from ChEMBL document CHEMBL3593168, “Structure-Based Design of Macrocyclic Coagulation Factor VIIa Inhibitors” (J Med Chem, 2015) can be followed below.

Where only a bound is given, the exact number is not on record here.

Assay [1] has as its target Coagulation factor VII/tissue factor (Homo sapiens, UniProt P08709). Briefly: Inhibition of human recombinant TF/F7a complex using S2288 as substrate preincubated for 15 mins followed by protein addition measured for 60 mins. The class given is protein-complex assay. Summed up: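 Ki measured against recombinant human TF/FVIIa enzyme at room temperature (25 °C) and averaged from two experiments.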

In a further assay the target is Coagulation factor IX (Homo sapiens, UniProt P00740). Briefly: Inhibition of human F9a measured for 30 mins. The method, boiled down:
(§1)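 Ki measured against purified human enzymes (APC, FXa, FIXa, plasma kallikrein, thrombin, trypsin) at room temperature (25 °C) and averaged from two experiments.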

A further assay addresses Trypsin (Homo sapiens, UniProt P07477+P07478+P35030). Kind of assay: Inhibition of human trypsin measured for 30 mins. The class given is protein assay. Summed up:
as §1

The target of a further assay is Prothrombin (Homo sapiens, UniProt P00734). Briefly: Inhibition of human thrombin using S2238 as substrate measured for 30 mins. Summed up: as §1
In a further assay the target is Coagulation factor X (Homo sapiens, UniProt P00742). Briefly: Inhibition of human F10a using S2222 as substrate measured for 30 mins. The method, boiled down:
as §1

For assay [2], the target named is Vitamin K-dependent protein C (Homo sapiens, UniProt P04070). Briefly: Inhibition of human APC measured for 30 mins. Summed up:
as §1

In another assay the test system is Plasma. Kind of assay: Anticoagulant activity in F7-deficient human plasma assessed as concentration required to double prothrombin time. It is filed as functional.
In the next assay the target is Plasma kallikrein (Homo sapiens, UniProt P03952). Briefly: Inhibition of human plasma kallikrein using S2302 as substrate measured for 30 mins. Summed up:
as §1

Another assay addresses Kallikrein-1 (Homo sapiens, UniProt P06870). Briefly: Inhibition of human tissue kallikrein 1 measured for 30 mins. The method, boiled down:
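Purified human tissue kallikrein-1 assayed at 37 °C. Ki averaged from two experiments.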

Chain of Vitamin K-dependent protein C (P04070 43-197 limits assumed): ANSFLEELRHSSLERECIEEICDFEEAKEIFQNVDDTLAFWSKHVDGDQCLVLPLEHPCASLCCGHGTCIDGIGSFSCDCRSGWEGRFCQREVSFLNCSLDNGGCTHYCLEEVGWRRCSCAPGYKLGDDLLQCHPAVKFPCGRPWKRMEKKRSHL
Chain of Vitamin K-dependent protein C (P04070 212-461 limits assumed): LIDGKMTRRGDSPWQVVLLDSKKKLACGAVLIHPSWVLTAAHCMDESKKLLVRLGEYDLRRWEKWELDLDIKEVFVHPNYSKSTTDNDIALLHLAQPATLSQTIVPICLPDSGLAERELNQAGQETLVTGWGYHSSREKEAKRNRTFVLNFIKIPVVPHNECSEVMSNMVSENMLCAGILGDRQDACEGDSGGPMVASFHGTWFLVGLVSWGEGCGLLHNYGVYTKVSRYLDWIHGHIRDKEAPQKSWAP
Chain of Coagulation factor X (P00742 41-179 limits assumed): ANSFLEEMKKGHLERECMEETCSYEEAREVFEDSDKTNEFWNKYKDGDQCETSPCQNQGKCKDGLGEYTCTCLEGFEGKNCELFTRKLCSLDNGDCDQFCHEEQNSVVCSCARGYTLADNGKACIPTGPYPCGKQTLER
Chain of Coagulation factor X (P00742 235-488 limits assumed): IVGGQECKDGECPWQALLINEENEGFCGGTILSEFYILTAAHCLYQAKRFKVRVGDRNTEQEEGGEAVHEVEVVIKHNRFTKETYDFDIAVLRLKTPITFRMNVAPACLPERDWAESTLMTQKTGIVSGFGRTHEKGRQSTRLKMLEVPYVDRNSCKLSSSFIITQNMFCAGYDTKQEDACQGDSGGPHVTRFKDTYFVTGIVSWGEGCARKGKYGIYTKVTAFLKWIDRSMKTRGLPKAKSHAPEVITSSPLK
Chain of Plasma kallikrein (P03952 20-390 limits assumed): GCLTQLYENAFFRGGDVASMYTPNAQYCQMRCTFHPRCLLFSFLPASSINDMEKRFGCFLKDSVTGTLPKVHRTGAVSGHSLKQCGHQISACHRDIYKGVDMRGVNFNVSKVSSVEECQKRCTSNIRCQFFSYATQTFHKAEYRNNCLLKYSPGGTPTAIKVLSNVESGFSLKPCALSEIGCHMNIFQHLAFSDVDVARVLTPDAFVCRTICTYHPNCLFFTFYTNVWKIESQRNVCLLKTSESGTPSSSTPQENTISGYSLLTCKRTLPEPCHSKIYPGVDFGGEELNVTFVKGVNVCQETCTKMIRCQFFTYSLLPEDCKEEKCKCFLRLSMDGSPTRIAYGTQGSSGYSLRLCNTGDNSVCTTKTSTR
Chain of Plasma kallikrein (P03952 391-638 limits assumed): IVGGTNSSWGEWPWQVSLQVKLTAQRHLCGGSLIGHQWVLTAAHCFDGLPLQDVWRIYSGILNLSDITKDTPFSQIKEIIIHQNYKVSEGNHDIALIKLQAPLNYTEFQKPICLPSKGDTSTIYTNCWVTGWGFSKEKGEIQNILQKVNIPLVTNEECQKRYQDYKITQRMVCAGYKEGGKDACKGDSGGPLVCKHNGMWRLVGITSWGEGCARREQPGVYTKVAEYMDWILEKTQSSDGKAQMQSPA
Chain of Coagulation factor IX (P00740 47-191 limits assumed): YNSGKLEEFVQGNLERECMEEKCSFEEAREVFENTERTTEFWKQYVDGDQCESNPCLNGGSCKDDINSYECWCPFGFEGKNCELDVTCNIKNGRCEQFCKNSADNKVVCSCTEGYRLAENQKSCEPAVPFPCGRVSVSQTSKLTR
Chain of Coagulation factor IX (P00740 227-461 limits assumed): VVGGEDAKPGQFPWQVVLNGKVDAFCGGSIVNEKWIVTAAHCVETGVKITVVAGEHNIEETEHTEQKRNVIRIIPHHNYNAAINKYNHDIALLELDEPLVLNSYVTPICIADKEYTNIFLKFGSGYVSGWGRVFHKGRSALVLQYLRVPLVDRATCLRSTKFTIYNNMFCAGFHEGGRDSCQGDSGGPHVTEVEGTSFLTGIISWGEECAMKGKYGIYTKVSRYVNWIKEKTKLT
Chain of Coagulation factor VII/tissue factor (P08709 61-212 limits assumed): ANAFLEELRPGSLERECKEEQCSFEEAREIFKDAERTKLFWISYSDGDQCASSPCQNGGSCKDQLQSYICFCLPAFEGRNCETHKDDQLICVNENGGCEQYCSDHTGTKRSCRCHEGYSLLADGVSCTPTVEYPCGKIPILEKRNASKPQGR
Chain of Coagulation factor VII/tissue factor (P08709 213-466 limits assumed): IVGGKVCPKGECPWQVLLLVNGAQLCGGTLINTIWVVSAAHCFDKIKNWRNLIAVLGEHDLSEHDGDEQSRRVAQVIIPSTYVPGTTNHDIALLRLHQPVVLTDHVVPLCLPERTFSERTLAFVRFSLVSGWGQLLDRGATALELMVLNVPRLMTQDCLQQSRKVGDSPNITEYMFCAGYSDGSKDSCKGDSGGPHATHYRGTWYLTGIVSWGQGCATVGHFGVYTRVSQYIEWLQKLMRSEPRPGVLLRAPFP
Chain of Coagulation factor VII/tissue factor (P13726 33-295 partner limits assumed): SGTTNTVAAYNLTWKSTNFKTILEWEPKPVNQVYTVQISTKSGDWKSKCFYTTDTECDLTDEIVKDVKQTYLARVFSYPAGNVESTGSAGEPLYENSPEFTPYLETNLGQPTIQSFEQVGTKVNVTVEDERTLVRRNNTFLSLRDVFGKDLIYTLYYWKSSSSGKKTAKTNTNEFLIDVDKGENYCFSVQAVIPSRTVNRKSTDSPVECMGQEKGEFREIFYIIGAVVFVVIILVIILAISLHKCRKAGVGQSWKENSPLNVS
Chain of Kallikrein-1 (P06870 whole entry): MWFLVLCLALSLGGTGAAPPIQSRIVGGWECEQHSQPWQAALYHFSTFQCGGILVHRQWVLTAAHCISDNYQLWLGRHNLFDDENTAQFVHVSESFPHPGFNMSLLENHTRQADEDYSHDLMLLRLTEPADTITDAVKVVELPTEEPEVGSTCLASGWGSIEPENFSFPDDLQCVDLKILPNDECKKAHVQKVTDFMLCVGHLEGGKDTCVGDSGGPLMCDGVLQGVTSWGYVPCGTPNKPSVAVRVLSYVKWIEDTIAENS

`Nc1nccc2cc(NC3C(=O)NCc4cccc(c4)NC(=O)CCCOc4ccc3cc4)ccc12` (stereo not drawn): the Ki in assay [1] came out at 4600 nM.
On the same count and under the same terms, the figure for `Nc1nccc2cc(NC3C(=O)NCc4cccc(c4)NC(=O)CCCCc4ccc3cc4)ccc12` (stereo not drawn) is 6100 nM; for `Nc1nccc2cc(NC3C(=O)NCc4cccc(c4)NC(=O)CCCc4ccc3cc4)ccc12` (stereo not drawn) it is 920 nM.
As for `Nc1nccc2cc(N[C@H]3C(=O)NCc4cccc(c4)NC(=O)CCCc4ccc3cc4)ccc12`, the Ki at Coagulation factor IX is above 35000 nM; on Trypsin it was above 6000 nM; on Prothrombin it was above 13000 nM; at Coagulation factor X it was above 9000 nM; in assay [1], 400 nM; in [2] it was 2800 nM. Besides, the Ki is above 6000 nM at Plasma kallikrein and 18 nM on Kallikrein-1. Further, the 2PT in the assay on Plasma stood at 26 µM.
In the case of `Nc1nccc2cc(N[C@@H]3C(=O)NCc4cccc(c4)NC(=O)CCCc4ccc3cc4)ccc12`, the Ki in [1] is above 18000 nM.
Same read-out and setting: next, `Nc1nccc2cc(NC3C(=O)NCc4cccc(c4)NC(=O)CCc4ccc3cc4)ccc12` (stereo not drawn): 4600 nM; `Nc1nccc2cc(NC(C(=O)NCc3ccccc3)c3ccccc3)ccc12` (stereo not drawn): 54000 nM.
Consider `CC(=O)Nc1cccc(CNC(=O)C(Nc2ccc3c(N)nccc3c2)c2ccccc2)c1` (stereo not drawn), for which the Ki in assay [1] is 10000 nM.
In the case of `CCS(=O)(=O)c1ccc2cc1CNC(=O)[C@H](Nc1ccc3c(N)nccc3c1)c1ccc(cc1)CCCC(=O)N2`, the Ki at Coagulation factor IX was above 35000 nM; on Trypsin, 3600 nM; on Prothrombin, 5800 nM; on Coagulation factor X it was 3200 nM; in assay [1], 8 nM; in assay [2], 1300 nM. Besides, the Ki on Plasma kallikrein came to 4600 nM; on Kallikrein-1 it was 100 nM. For the same compound, the 2PT in the assay on Plasma is 1.6 µM.
For `CC(C)S(=O)(=O)c1ccc2cc1CNC(=O)[C@H](Nc1ccc3c(N)nccc3c1)c1ccc(cc1)CCCC(=O)N2`, the Ki on Coagulation factor IX is above 35000 nM; on Trypsin, 3000 nM; at Prothrombin it was 4000 nM; on Coagulation factor X it was 3300 nM; in assay [1], 5.2 nM; in [2] it was 1800 nM. Also, the figures for the Ki on Plasma kallikrein and at Kallikrein-1 were 3600 nM and 100 nM, respectively. Further, the 2PT with Plasma is 1.4 µM.
Take `CCS(=O)(=O)c1ccc2cc1CNC(=O)[C@H](Nc1ccc(C(=N)N)cc1)c1ccc(cc1)CCCC(=O)N2`: the Ki stood at 34000 nM at Coagulation factor IX; 58 nM at Trypsin; 180 nM at Prothrombin; 5500 nM on Coagulation factor X; 0.7 nM in [1]; 41 nM in [2]. In addition, the Ki on Plasma kallikrein was found to be 50 nM; on Kallikrein-1, 1900 nM. In addition, in the assay with Plasma, the 2PT was found to be 0.42 µM.
Consider `CCS(=O)(=O)c1ccc2cc1CNC(=O)[C@H](Nc1ccc3c(N)nccc3c1)c1ccc(c(C)c1)CCCC(=O)N2`, for which the Ki at Coagulation factor IX is 16000 nM; at Trypsin, 2700 nM; at Prothrombin it was 6700 nM; at Coagulation factor X it was 1000 nM; in [1], 1.6 nM; in [2], 830 nM. Further, the inhibitory constant (Ki) on Plasma kallikrein was 1700 nM; on Kallikrein-1 it was 100 nM. Moreover, in the assay on Plasma, the 2PT came to 1.2 µM.
Consider `CC(=O)Nc1ccc(S(=O)(=O)C(C)C)c([C@H]2CCCN2C(=O)[C@H](Nc2ccc3c(N)nccc3c2)c2ccccc2)c1`, for which the Ki in [1] stood at 8 nM. In addition, the 2PT with Plasma worked out at 12 µM.
`CC(C)(C)S(=O)(=O)c1ccc2cc1CNC(=O)C(Nc1ccc3c(N)nccc3c1)c1ccc(cc1)CCCC(=O)N2` (racemic): the Ki on Coagulation factor IX was above 35000 nM; at Trypsin, above 6000 nM; at Prothrombin, above 13000 nM; at Coagulation factor X, 4800 nM; in assay [1] it was 30 nM; in assay [2] it was 14000 nM. The values for the Ki on Plasma kallikrein and at Kallikrein-1 were above 6000 nM and 22 nM, respectively. In addition, the 2PT with Plasma amounted to 8.6 µM.
